Shown are actives, neighbours in structure and some others; about 0.79% of the full set was active somewhere.
TNAP act hiacc: TNAP (human) activation, high acceptor; P05186; purified TNAP, CDP-star luminescence, 1 M DEA, 30 min; active compounds read high; 0 = EDTA background, 1 = DMSO-only activity; activation factor at 20 µM; 200,000 tested, under 10 active;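 active = activation factor at least 2 at 20 µM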
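system = human TNAP | amount = enzyme diluted 1/800 final | reagent = 100 µM CDP-star substrate | signal = luminescent substrate turnover signal | dosing = one dose, 20 µM | benchmarks = EDTA negative control, DMSO positive control | measure = activation factor | timing = 30 min reaction, room temperature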
TNAP inh hiacc: blocks human TNAP under high phosphate acceptor concentration. inhibition, % at 20 µM. purified TNAP, CDP-star luminescence, 1 M DEA. AID 1135. actives 0.03% (n = 200,000);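 active = over 50% inhibition of tissue-nonspecific alkaline phosphatase at 20 µM in the single-dose screen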
TNAP inh noacc: blocks human TNAP activity with no phosphate acceptor present | inhibition, % at 20 µM | P05186 | purified TNAP, CDP-star luminescence, 30 min | actives 0.26% (n = 200,000);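 active = tissue-nonspecific alkaline phosphatase inhibition above about 50% at 20 µM in the single-dose screen, limit read from the data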
p97 inhibitor: blocks human p97 ATPase activity | actives 0.42% (n = 220,000) | P55072 | AID 1481 | inhibition, % at 8 µM | recombinant p97 ATPase, Kinase-Glo ATP luminescence, 3 h; in the data active = inhibition above about 15%
Target sequence (P55072 whole entry, looked up): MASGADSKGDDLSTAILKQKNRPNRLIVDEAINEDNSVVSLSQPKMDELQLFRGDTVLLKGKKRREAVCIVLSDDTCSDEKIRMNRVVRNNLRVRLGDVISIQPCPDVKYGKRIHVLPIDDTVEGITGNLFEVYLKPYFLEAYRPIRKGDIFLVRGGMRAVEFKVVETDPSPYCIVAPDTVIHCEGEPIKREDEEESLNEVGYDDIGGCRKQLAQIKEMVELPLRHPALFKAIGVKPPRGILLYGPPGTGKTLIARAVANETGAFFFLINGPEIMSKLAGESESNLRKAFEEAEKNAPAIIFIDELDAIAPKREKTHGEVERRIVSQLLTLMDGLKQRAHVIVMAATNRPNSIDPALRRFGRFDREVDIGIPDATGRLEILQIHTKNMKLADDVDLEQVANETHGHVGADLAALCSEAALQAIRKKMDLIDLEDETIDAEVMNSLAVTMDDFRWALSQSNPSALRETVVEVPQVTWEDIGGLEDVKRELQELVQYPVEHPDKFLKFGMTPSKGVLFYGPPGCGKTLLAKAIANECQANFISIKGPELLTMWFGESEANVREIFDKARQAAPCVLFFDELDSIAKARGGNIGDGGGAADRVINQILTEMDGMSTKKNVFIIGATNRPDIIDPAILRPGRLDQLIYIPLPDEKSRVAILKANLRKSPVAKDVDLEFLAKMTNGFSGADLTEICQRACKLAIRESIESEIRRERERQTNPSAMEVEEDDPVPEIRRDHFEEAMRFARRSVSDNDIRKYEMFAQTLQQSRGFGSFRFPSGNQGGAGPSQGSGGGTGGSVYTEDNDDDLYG
DTT redox prof: compounds producing H2O2 with reducing agent – biochemical, NIH compound library profiling, artefact control for MLSCN library redox annotation, primary screen; DTT-dependent redox cycling H2O2, phenol red/HRP absorbance; 100% = 100 µM peroxide control, 0% = buffer; activation, % at 10 µM; actives 0.03% (n = 200,000); AID 878;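 active = activation of at least 50% relative to the plate's high and low controls in the primary single-dose screen; inactive = activation below 50%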;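 note: compound incubated with DTT at 0.8 mM final as the reducing agent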
G6PDH counter: counter-screen for G6PDH assay hits: L. mesenteroides G6PDH inhibition. Purified L. mesenteroides G6PDH, diaphorase/resazurin coupled fluorescence, 45 min. inhibition, % at 5 µM. actives 0.12% (n = 200,000). AID 1020; in the data active = inhibition above about 50%
p97 confirm: confirmation of human p97 ATPase inhibitors. shares compounds with p97 inhibitor. recombinant p97 ATPase, Kinase-Glo ATP luminescence. inhibition, % at 8 µM. actives 44% (n = 760);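 active = percent inhibition of p97 ATPase above a set limit, the primary screen's mean plus 3 SD, cut at about 15% in these data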
Large screens that a line does not name were inactive (follow-up assays come after a bar, where shown).

O=C(O)C1CSC(c2ccc(O)c([N+](=O)[O-])c2)N1 (stereo not drawn)	p97 inhibitor 16 | p97 confirm inactive
O=C1SCCC1NS(=O)(=O)c1ccccc1[N+](=O)[O-] (stereo not drawn)	none
Nc1c(C(=O)OCC2CCCO2)c2nc3ccccc3nc2n1C1CCCC1 (stereo not drawn)	p97 inhibitor 17 | p97 confirm inactive
COc1ccc(-c2cc(-c3cc(C)ccc3O)[nH]n2)cc1	none
O=C(C1=NN[C@@H]2C(=O)N(Cc3ccccc3)C(=O)[C@H]12)c1ccc(F)cc1	none (no result: TNAP act hiacc, TNAP inh hiacc, TNAP inh noacc, DTT redox prof, G6PDH counter)
Nc1nc(-c2ccco2)cs1	none
Cc1nn(-c2ccccc2)c(C)c1/C=N/NC(=O)c1cc(C(C)(C)C)[nH]n1	none
O=c1c(O)cccc2cc(O)c(O)c(O)c12	p97 inhibitor 38 (no result: TNAP act hiacc, TNAP inh hiacc, TNAP inh noacc, DTT redox prof, G6PDH counter) | p97 confirm 45
CCOC(=O)c1[nH]c2ccc(Br)cc2c1NC(=O)CCN1CCCCC1	p97 inhibitor 22 | p97 confirm inactive
S=C1Cc2ccccc2N1	p97 inhibitor 32 (no result: TNAP act hiacc, TNAP inh hiacc, TNAP inh noacc, DTT redox prof, G6PDH counter) | p97 confirm 67
CCOc1cc(CNc2ccc(O)cc2)cc(Br)c1OCc1ccccc1F	none
C#CCOc1ccc(/C=C2\SC(=S)N(Cc3cccnc3)C2=O)cc1	none
CN1CCN(CCCNC(=O)c2cn(C3CCCCC3)c(=O)c3c2c2ccccc2n3C)CC1	p97 inhibitor 23 | p97 confirm inactive
CCC(NC(=O)Nc1ccc(O)cc1)(C(F)(F)F)C(F)(F)F	p97 inhibitor 37 | p97 confirm inactive
C/C(=N\NC(=O)c1ccc(NS(=O)(=O)c2cccs2)cc1)c1ccc(O)cc1O	p97 inhibitor 20 (no result: TNAP act hiacc, TNAP inh hiacc, TNAP inh noacc, DTT redox prof, G6PDH counter) | p97 confirm 20
O=C(COC(=O)Cn1cnc2ccccc21)Nc1cc2c(cc1Cl)C(=O)c1ccccc1C2=O	none
CC(=O)Nc1ccccc1OCC(=O)N(Cc1ccccc1)C(C)C	none
CC(C)(C)[C@H]1C=C(C(=O)N2CCN(Cc3ccccc3)CC2)O[C@@H](OCc2ccc(CO)cc2)C1	none
CCOC(=O)CNC(=O)CSc1nnc(NC(=O)c2ccccc2Cl)s1	none
O=C(N[C@@H](Cc1ccccc1)C(=O)OCc1ccccc1)c1nc[nH]c1C(=O)NCc1ccccc1	p97 inhibitor 17 | p97 confirm 20
Cc1cc(NC(=O)c2ccc3c(c2)OCCO3)ccc1NC(=O)c1cc2ccccc2o1	p97 inhibitor 16 | p97 confirm 15
CCc1ccc(NC(=O)C(=O)NCCOc2ccccc2Cl)cc1	none
CCOC(=O)c1[nH]c2ccc(Br)cc2c1NC(=O)CCN1CCOCC1	none (no result: TNAP act hiacc, TNAP inh hiacc, TNAP inh noacc, DTT redox prof, G6PDH counter)
O=S1(=O)Nc2c(ccc3cccnc23)-c2ccccc21	p97 inhibitor 23 | p97 confirm 32
O=C1NC(=S)S/C1=C\C=C\c1ccc([N+](=O)[O-])o1	p97 inhibitor 45 (no result: TNAP act hiacc, TNAP inh hiacc, TNAP inh noacc, DTT redox prof, G6PDH counter) | p97 confirm 18
CN(CCC#N)C(=O)CSc1nc2scc(-c3ccccc3)c2c(=O)[nH]1	p97 inhibitor 16 | p97 confirm inactive
CC(NC(=O)Nc1ccc(O)cc1)(C(F)(F)F)C(F)(F)F	p97 inhibitor 30 | p97 confirm inactive
c1coc(-c2nc(-c3ccco3)c(-c3ccco3)nc2-c2ccco2)c1	p97 inhibitor 40 | p97 confirm inactive
CCOC(=O)c1[nH]c2ccc(Br)cc2c1NC(=O)CCN1CCC(C(=O)OCC)CC1	p97 inhibitor 18 | p97 confirm 16
CCN(CC)c1cc(C)c2cc(NC(=O)CNC(C)=O)ccc2n1	p97 inhibitor 25 | p97 confirm inactive
COc1ccc(-n2c(SCC(=O)Nc3ccccc3)nc3c(c2=O)SCC3)cc1	none
O=C(Cc1ccc(F)cc1)N1CCC(N2CCC(C(=O)N3CCOCC3)CC2)CC1	none
O=C(OCc1ccccc1)C1=[N+]([O-])OC(C(=O)OCc2ccccc2)C1c1c[nH]c2ccccc12 (stereo not drawn)	p97 inhibitor 28 | p97 confirm 36
Nc1nc(N)c(C=Nc2ccc(Br)cc2)c(Nc2ccc(Br)cc2)n1	none (no result: TNAP act hiacc, TNAP inh hiacc, TNAP inh noacc, DTT redox prof, G6PDH counter)
COc1ccc(C(c2c(C)[nH]n(-c3ccccc3)c2=O)c2c(C)[nH]n(-c3ccccc3)c2=O)cc1OC	p97 inhibitor 30 | p97 confirm inactive
O=C(O)CSc1c(-c2ccccc2)[nH]c2ccccc12	p97 inhibitor 16 | p97 confirm 17
Cc1cc(O)cc(O)c1-c1onc(C(F)(F)F)c1-c1cscn1	none
Clc1c(Cl)c(Cl)c2n[nH]nc2c1Cl	p97 inhibitor 19 (no result: TNAP act hiacc, TNAP inh hiacc, TNAP inh noacc, DTT redox prof, G6PDH counter) | p97 confirm 15
Cc1ccc(/C=C/C2=Cc3c(sc(NC(=O)CSc4n[nH]c(N)n4)c3C#N)C(C)(C)C2)o1	p97 inhibitor 19 | p97 confirm 22
COc1cc(CNc2ccc(O)cc2)cc(Br)c1OCc1ccccc1F	p97 inhibitor 15 | p97 confirm inactive
CCN(CC(=O)NCc1ccccc1Cl)CC(=O)Nc1c(F)cccc1F	none (no result: TNAP act hiacc, TNAP inh hiacc, TNAP inh noacc, DTT redox prof, G6PDH counter)
NC12NC(=O)C3(O)C4C5CC(C6C5C3C61)C42 (stereo not drawn)	none
CN(C)c1ccc(/C=C/c2ccncc2)cc1	none
Cc1ccc(C(=O)NCCN2C3=NC[C@@H](Cc4ccccc4)N3C[C@H]2Cc2ccc(O)cc2)cc1Br	p97 inhibitor 20 | p97 confirm inactive
Cc1nc(Cl)c2c(n1)N(CC(N)=O)C(=O)CO2	none
Cc1ccc(NC(=O)CN(C)CC(=O)Nc2ccc(N3CCOCC3)cc2)c(C)c1	none
Nc1cccc2cnccc12	p97 inhibitor 16 | p97 confirm inactive
Oc1ccc(Cl)cc1/C=C/c1ccc2cccc(O)c2n1	p97 inhibitor 31 | p97 confirm 22
COc1ccc(C)cc1N(CC(=O)N1CCc2ccccc2C1)S(C)(=O)=O	none
Cc1ccc(C(=O)N2NC(c3ccc(F)cc3)C3C(=O)N(c4ccc(C)c(C)c4)C(=O)C32)cc1 (stereo not drawn)	none
Cc1ccc(-c2nc(Nc3ccc(N4CCOCC4)cc3)c3ccccc3n2)cc1	p97 inhibitor 15 (no result: TNAP act hiacc, TNAP inh hiacc, TNAP inh noacc, DTT redox prof, G6PDH counter) | p97 confirm inactive
O=C(O)CCC(=O)c1ccc2ccc3cccc4ccc1c2c34	p97 inhibitor 19 (no result: TNAP act hiacc, TNAP inh hiacc, TNAP inh noacc, DTT redox prof, G6PDH counter) | p97 confirm 25
CCc1ccc(O)c(N=Cc2ccccc2O)c1	none
O=C(O)/C=C/c1ccc([N+](=O)[O-])o1	none
Cc1cc(C)cc(Oc2ccccc2CO)c1	none
CC(C)(C)OC(=O)N/N=C/c1cccn1-c1ccc([N+](=O)[O-])cc1	p97 inhibitor 16 (no result: TNAP act hiacc, TNAP inh hiacc, TNAP inh noacc, DTT redox prof, G6PDH counter) | p97 confirm inactive
Oc1cccc2cnccc12	none (no result: TNAP act hiacc, TNAP inh hiacc, TNAP inh noacc, DTT redox prof, G6PDH counter)
COc1ccc(/C=N/NC(=O)c2ccc(N)cc2)cc1Cn1cc([N+](=O)[O-])cn1	p97 inhibitor 20 | p97 confirm inactive
